Assay results from the RNAGym collection of RNA variant scans (doi:10.1126/science.aae0568).
Fewer inactive variants are shown than the library holds.

B1: tRNA (parent)
chain: GUUCCGUUGGCGUAAUGGUAACGCGUCUCCCUCCUAAGGAGAAGACUGCGGGUUCGAGUCCCGUACGGAACG

Variants of: B1
Test: yeast fitness relative to wild type (ratio to wild type); higher = fitter; tRNA-Arg(CCU), competitive growth, 37 C, YPD
Outline: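 Gene amplicons from the start population and from each of six end populations were read by 100-nucleotide paired-end sequencing. Those end populations came from pooled Saccharomyces cerevisiae strains carrying tRNA-Arg(CCU) gene variants at the native locus, competed in YPD at 37°C for 24 hours. Fitness relative to wild type was worked out from changes in genotype frequencies. Genotypes needed ≥ 100 starting reads, and estimates < 0.5 were set to 0.5.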

Variant | yeast fitness
C4G C49U G52A C60G | ≤ 0.5
C4G G6C U8G G17A G23A C46G C60A | 0.567
C4G C27A C46U G67C | ≤ 0.5
C4G G6C C30A | ≤ 0.5
C4G C29G C46U | ≤ 0.5
C4G G6A C24U A40U A65C A69U | 0.815
C4G C33G U35C U59A A69U | ≤ 0.5
C4G G6A G23A A43G | ≤ 0.5
C4G G9C C22A G67A | ≤ 0.5
C4G G6C A40U A45G C55A | ≤ 0.5
C4G G6C | 0.657
C4G G9C C22A | ≤ 0.5
C4G G9A G10C C29A G50U U59G | 0.599
C4G G10C C46G | 0.632
C4G G9A G18C C31U C55A A65C | ≤ 0.5
C4G G9C C22A G68U | ≤ 0.5
C4G G6A A21C U53A U54A | ≤ 0.5
C4G C27A C31U | ≤ 0.5
C4G C30U G41A | 0.532
C4G G9A G50C G67A | ≤ 0.5
C4G C27U C29G | ≤ 0.5
C4G C34G A42U C61U | 0.646
C4G G12A | 0.781
C4G C30G A69U | ≤ 0.5

Variant | yeast fitness
C4G C34G A40G | 0.57
C4G G10A C30G A43G | 0.659
C4G C30G U32C | ≤ 0.5
C4G G9C C33G C61U A70G | ≤ 0.5
C4G C55A A57U | ≤ 0.5
C4G C62A | 0.67
C4G G9C G38C G68A | ≤ 0.5
C4G C49U U54G | ≤ 0.5
C4G C61G | 0.659
C4G C61U | 0.935
C4G C30G C55U | ≤ 0.5
C4G G10C U26C C27G A37G G39A | ≤ 0.5
C4G G9A G18C C31U U47G | ≤ 0.5
C4G C30A C62A | ≤ 0.5
C4G C30A C62U | 0.526
C4G C29G A36C A37U A40C A45G G51A | 0.503
C4G C27U G58A | 0.61
C4G G10A C22G C55A | 0.555
C4G G10C C24U C34U A36U C46A | ≤ 0.5
C4G C30G C33A | ≤ 0.5
C4G C30G A42U C55U C66A | ≤ 0.5
C4G C34G A65G | ≤ 0.5
C4G C30G C33G C66U | ≤ 0.5
C4G C33G A42U U47G U54A C61A | ≤ 0.5

Variant | yeast fitness
C4G G10C C11G A37U A43G A69G | ≤ 0.5
C4G C31G A40G C62A | ≤ 0.5
C4G C33U A43C | ≤ 0.5
C4G C49G G67A | ≤ 0.5
C4G C34G A42U C61U C66U | ≤ 0.5
C4G G9A G10C C29A U53C C62U | ≤ 0.5
C4G G9C G41A C55U U59A | ≤ 0.5
C4G G9A G39A A65U A69U | ≤ 0.5
C4G C66U | 0.836
C4G C66G | 0.671
C4G C49G U64G A65G A70U | ≤ 0.5
C4G C60G C61U | ≤ 0.5
C4G C55A C60A | ≤ 0.5
C4G C27U C31U | 0.652
C4G C31G | 0.761
C4G C29A C34U A36U | 0.578
C4G C27U C49U | ≤ 0.5
C4G G9A A21C C22A | ≤ 0.5
C4G C27A | 0.734
C4G C27U | 0.789
C4G G9C C33G C66U | 0.72
C4G G6C U8G G17A G23A A45G A70C | ≤ 0.5
C4G G6C C29G G63C | ≤ 0.5
C4G C29A C33G A45C G67C | ≤ 0.5

Variant | yeast fitness
C4G C34A C66U | ≤ 0.5
C4G C33U A45U C60G | ≤ 0.5
C4G C24U C62A C66U | ≤ 0.5
C4G G6A G23A A43G A69U A70G | ≤ 0.5
C4G G10A G41C C62G | 0.572
C4G G9C C22A C62A C66G | ≤ 0.5
C4G G9C G10A C24U | ≤ 0.5
C4G C34A | 0.762
C4G C29G C61U | 0.562
C4G C29A C60U C61G | ≤ 0.5
C4G G10U A20U C34G A37G C66U | ≤ 0.5
C4G C55U | 0.748
C4G C30G A42C C55G | ≤ 0.5
C4G C30G G50U C66U | 0.588
C4G G10A A42C U54G | ≤ 0.5
C4G C60U G63C G68A | ≤ 0.5
C4G C24U U32G A40U U64G | ≤ 0.5
C4G C34A U54C | 0.54
C4G G10C G12C A21C G48C | ≤ 0.5
C4G C27G C34U A37C C55U | ≤ 0.5
C4G C27G C30G C49U C60U G63C | 0.562
C4G G10U A14U C24U C33U G52A C66U | ≤ 0.5
C4G C30A A42C A69U | ≤ 0.5
C4G G6C A21C C31U U35A U47G | 0.569

Variant | yeast fitness
C4G C34G A37U A42U C61U | ≤ 0.5
C4G C55U G68C | 0.56
C4G C34G A43G A57C | ≤ 0.5
C4G G9C U35C G41A C55U U59A A70U | ≤ 0.5
C4G G12A A43U A45C G67C | ≤ 0.5
C4G G6A G10C U19A C24G A43G C61G A70U | ≤ 0.5
C4G C27A C61A C66U A69C | ≤ 0.5
C4G C61G G63C A70G | 0.516
C4G G9A G10C C29A A37G G50U U59G | ≤ 0.5
C4G C60A | 0.642
C4G C34U C55A G68C | ≤ 0.5
C4G C30U A40G C60G | ≤ 0.5
C4G G10A A69U | 0.625
C4G C27U G41C A42C | ≤ 0.5
C4G C27G A65U G68U | 0.562
C4G C30U C49U | 0.604
C4G C29A C30U C62G U64A | ≤ 0.5
C4G C29U G56A A65C A70C | 0.77
C4G G9C C22A A69U | 0.525
C4G C24U U47C | 0.673
C4G G9C G41A C61U | ≤ 0.5
C4G C29A C46A | ≤ 0.5
C4G G6A C11U C29A G63A A70G | ≤ 0.5
C4G G9C C22A A70C | ≤ 0.5

Variant | yeast fitness
C4G C33G A36C C66U | ≤ 0.5
C4G C30U G63C | 0.628
C4G G6A A21C | 0.701
C4G C30G C33A A70G | ≤ 0.5
C4G G6A A69U | 0.667
C4G C30G A40G A65C | ≤ 0.5
C4G G6A G10C U19A C24G A43G C61G A65U | 0.576
C4G C55G G63A | 0.558
C4G G10C C11G A37U A43G | ≤ 0.5
C4G G6A G23A A43G C55U | ≤ 0.5
C4G C46U G48A | 1.04
C4G C62A C66U | 0.704
C4G G10A C27G A45U C49G C55A | 0.617
C4G C34U G67A A69U | ≤ 0.5
C4G G9C C33G | 0.674
C4G G10C C46A G68C | ≤ 0.5
C4G G10C G12C A21C G48C A57G | 0.527
C4G C29G C49U | 0.588
C4G C49U G52A | 0.55
C4G C55U G63A G68C | ≤ 0.5
C4G G10A C29U C46G | ≤ 0.5
C4G C46G | 0.854
C4G C49A G56C C61U | 0.609
C4G C34U C49A | 0.61

Variant | yeast fitness
C4G G10A G41C | ≤ 0.5
C4G C30A A70U | 0.695
C4G C27A A36G | 0.534
C4G C60G G68C | 0.622
C4G G10A A21G | 0.547
C4G C30A G67A | ≤ 0.5
C4G G9A G10C C29A G50U U59G A69U | ≤ 0.5
C4G C33G G67A | ≤ 0.5
C4G G9C G41A C55U U59A A70U | 0.545
C4G C30G G58A | ≤ 0.5
C4G C34G U47A C49A A65G | 0.519
C4G C29A U32A A45C A65C | ≤ 0.5
C4G G9A A14G G25C A57C U64A | ≤ 0.5
C4G G6A C46U A69C | 0.536
C4G C46U G67C | 0.597
C4G C46G A69U | 0.721
C4G C31A A42C C46G | 0.561
C4G G9C A42U C55G | ≤ 0.5
C4G G9A A21C C22A C66U | 0.559
C4G G9A U28C G39A | ≤ 0.5
C4G C34U C49A G68C | ≤ 0.5
C4G C27A G48A | 0.571
C4G G6C A36C C62G C66A | ≤ 0.5
